Results pooled from the literature.
Lines come from different studies, so protocols differ.
Cell line: MCF7
Effect on: cell growth or viability

O=C(C=Cc1ccc(OCCOc2ccc(C=CC(=O)c3cccs3)cc2)cc1)c1cccs1 — IC50 (MTT; 48 h): 11.5 µM
O=[N+]([O-])c1ccc(O)c(C=NNc2ccc(Br)cc2)c1 — IC50 (MTT; 24 h): 8.67 µM
COc1ccc(C=NNC(=O)c2cc(-c3ccccc3)n(-c3ccc(S(N)(=O)=O)cc3)n2)cc1OC — IC50 (fluorescence; 48 h): 21.1 µM
Cc1ccc(CN2C(=O)C(=Nc3cccc(C)c3)c3ccccc32)cc1 — IC50 (MTT; 48 h): 2.8 µM
COc1cc(C2C3=C(Nc4nc(SC)[nH]c(=O)c42)c2ccccc2C3=O)ccc1O (stereo not drawn) — IC50 (MTT; 72 h): > 1000 µM
CC(=NNC(=O)c1cc(-c2ccccc2)n(-c2ccc(S(N)(=O)=O)cc2)n1)c1ccc(C)cc1 — IC50 (fluorescence; 48 h): 18.5 µM
C(=N\Nc1cc(N/N=C/c2ccc3ccccc3n2)nc(-c2ccccc2)n1)/c1ccc2ccccc2n1 — IC50 (MTT; 48 h): 7.05 µM
Fc1ccc(NC(=S)N/N=C/c2cccc3cc4ccccc4nc23)cc1 — IC50 (MTT; 48 h): > 50 µM
O=C1CSC(=Nc2cc([N+](=O)[O-])ccc2[N+](=O)[O-])N1c1nnc(-c2ccc(C(F)(F)F)cc2N=C2SCC(=O)N2c2cc([N+](=O)[O-])ccc2[N+](=O)[O-])s1 — IC50 (MTT): 83.4 µM
O=[N+]([O-])c1cc(Br)c(O)c(C=NNc2ccc(Cl)cc2)c1 — IC50 (MTT; 24 h): 10.1 µM
Cc1noc(-c2nn(Cc3ccc(Cl)cc3Cl)c3ccccc23)n1 — IC50 (48 h): 47.5 µM
C/C(=N\C(=N)/N=C(\C)c1c(O)c2ccccc2oc1=O)c1c(O)c2ccccc2oc1=O — IC50 (MTT; 48 h): 19.6 µM
O=C(NCc1ccc(OC(F)(F)F)cc1)c1cn(Cc2ccc(F)cc2)c2ccc(Oc3ccccc3)cc2c1=O — IC50 (MTT; 24 h): 343 µM
C/C(=N\CCNCC/N=C(\C)c1c(O)c2ccccc2oc1=O)c1c(O)c2ccccc2oc1=O — IC50 (MTT; 48 h): 11 µM
CNC(=S)N/N=C/c1cccc2cc3ccccc3nc12 — IC50 (MTT; 48 h): 18.8 µM
Fc1ccccc1Nc1nc(-c2ccncc2)nc2c1CNCC2 — IC50 (MTT): > 100 µM
CCOC(=O)c1c(C)nc2ccc(-c3ccc(OCc4ccccc4)c(F)c3)cc2c1O — IC50 (MTT; 48 h): 5 µM
NS(=O)(=O)c1ccc(-n2nc(C(=O)NN=Cc3ccccc3O)cc2-c2ccccc2)cc1 — IC50 (fluorescence; 48 h): 18 µM
CN(C)C(=O)Nc1nc2c(Cl)cc(Cl)cc2c(=O)n1-c1ccccc1 — IC50 (MTT; 48 h): > 200 µM
CO[C@H]1[C@H](O[C@H]([C@H]2O[C@@H](n3ccc(=O)[nH]c3=O)[C@H](O)[C@@H]2O)[C@H](NCCCNC(=O)[C@@H](NC(=O)[C@@H](NC(=O)N[C@H](C(=O)O)C(C)C)[C@@H]2CCN=C(N)N2)[C@@H](OC(=O)CCCCCCCCCCCCN(O)C(=N)N)C(C)C)C(=O)O)O[C@H](CN)[C@H]1O — IC50 (WST-1): 0.95 µM
Cc1cccc(N=C2C(=O)N(Cc3cccc(Cl)c3)c3ccccc32)c1 — IC50 (MTT; 48 h): 2.12 µM
NNc1nc2ccc(Br)cc2c(=O)n1-c1ccc(F)cc1 — IC50 (MTT; 48 h): 10 µM
COc1ccccc1/C=N/N=C1\C(=O)Nc2ccccc21 — IC50 (MTT; 24 h): 45.6 µg/mL
COc1cccc2c1C(=O)c1c(O)c3c(c(O)c1C2=O)C[C@@](O)(C(=O)CO)C[C@@H]3O[C@H]1C[C@H](N)[C@H](O)[C@H](C)O1 — IC50 (96 h): 0.146 µM
CC1=CC(=O)C(C(C)C)=CC1=O — IC50 (SRB; 48 h): 9.8 µM
O=C1C(=Nc2ccc(Cl)cc2Br)c2ccccc2N1Cc1ccc(Br)cc1 — IC50 (MTT; 48 h): 2.54 µM
Cc1nnc(-c2nn(Cc3ccc(Cl)cc3Cl)c3ccccc23)o1 — IC50 (48 h): 19.8 µM
Cc1cccc(N=C2C(=O)N(Cc3ccccc3)c3ccccc32)c1 — IC50 (MTT; 48 h): 8.11 µM
CC(=O)c1nc2ccccc2n1Cc1cn([C@@H]2OC[C@@H](O)[C@H](O)[C@H]2O)nn1 — IC50 (LDH; 48 h): 2.08 µM
COc1cccc2c1C(=O)c1c(O)c3c(c(O)c1C2=O)C[C@@](O)(C(=O)CO)C[C@@H]3O[C@H]1C[C@H](N)[C@H](O)[C@H](C)O1 — IC50 (MTT): 34.3 µM
COc1ccc2c(-c3ncc(-c4ccccc4)o3)nn(Cc3ccccc3)c2c1 — IC50 (48 h): 88 µM
Cc1nc2ccc(-c3ccc(OCc4ccccc4)c(F)c3)cc2c(O)c1C(=O)O — IC50 (MTT; 48 h): ≥ 100 µM
c1ccc(Cn2nc(-c3ncc(-c4ccccc4)s3)c3ccccc32)cc1 — IC50 (48 h): 73.8 µM
COc1cccc(N=C2SCC(=O)N2c2nnc(-c3ccc(C(F)(F)F)cc3N=C3SCC(=O)N3c3cccc(OC)c3)s2)c1 — IC50 (MTT): 78.3 µM
CN(C)C(=S)[N-]N=C(c1ccccn1)c1ccccn1.[O]=[V+]=[O] — IC50 (MTT): 0.89 µM
Cc1nc2ccc(-c3ccc(F)c(F)c3)cc2c(O)c1C(=O)O — IC50 (MTT; 48 h): ≥ 100 µM
CCOC(=O)C(=CNc1ccc(Oc2ccccc2)cc1)C(=O)OCC — IC50 (MTT; 24 h): 102 µM
O=C1CS/C(=N\c2cc(C(F)(F)F)ccc2-c2nnc(N3C(=O)CS/C3=N\c3cccc(Cl)c3)s2)N1c1cccc(Cl)c1 — IC50 (MTT): 49.2 µM
O=C1C(Cl)=C(n2cncn2)C(=O)c2ccccc21 — IC50 (MTT; 24 h): 26.8 µg/mL
O=C1C(=Nc2ccc(Cl)cc2)c2ccccc2N1Cc1cccc(Cl)c1 — IC50 (MTT; 48 h): 9.41 µM
C[C@H]1[C@H](C)CC[C@]2(C)CC[C@]3(C)C(=CC(=O)[C@@H]4[C@@]5(C)CC[C@@H](O)[C@](C)(C(=O)NCc6cn(-c7ccccc7)nn6)[C@@H]5CC[C@]43C)[C@H]12 — IC50 (MTT; 24 h): 124 µM
C(=N\Nc1cc(N/N=C/c2cccc3cccnc23)nc(-c2ccccc2)n1)/c1cccc2cccnc12 — IC50 (MTT; 48 h): 10.4 µM
COc1ccc(N(Cc2nc(-c3ccc(F)cc3)cs2)C(=O)CCCCCC(=O)NO)cc1 — IC50 (MTT; 72 h): 10.2 µM
COc1cccc2c1C(=O)c1c(O)c3c(c(O)c1C2=O)C[C@@](O)(C(=O)CO)C[C@@H]3O[C@H]1C[C@H](N)[C@H](O)[C@H](C)O1 — IC50 (MTT; 24 h): 3.94 µM
CC(C)c1cccc(C(C)C)c1N=C1C(=O)N(Cc2ccc(Br)cc2)c2ccccc21 — IC50 (MTT; 48 h): 52.6 µM
O=C(NO)Nc1nc2c(Cl)cc(Cl)cc2c(=O)n1-c1ccccc1 — IC50 (MTT; 48 h): > 200 µM
C/C(=N\CCNCCNCC/N=C(\C)c1c(O)c2ccccc2oc1=O)c1c(O)c2ccccc2oc1=O — IC50 (MTT; 48 h): 7.52 µM
C[C@H]1[C@H](C)CC[C@]2(C)CC[C@]3(C)C(=CC(=O)[C@@H]4[C@@]5(C)CC[C@@H](O)[C@](C)(C(=O)NCc6cn(-c7ccc(Br)cc7)nn6)[C@@H]5CC[C@]43C)[C@H]12 — IC50 (MTT; 24 h): 75.1 µM
CC(=O)c1nc2ccccc2n1Cc1cn([C@@H]2O[C@H](CO)[C@H](O)[C@H](O)[C@H]2O)nn1 — IC50 (LDH; 48 h): 2.89 µM
O=[N+]([O-])c1ccc(O)c(C=NNc2ccc(Cl)cc2)c1 — IC50 (MTT; 24 h): 9.3 µM
C=CCN1C(=O)C(=Nc2cccc(C)c2)c2ccccc21 — IC50 (MTT; 48 h): > 100 µM
c1ccc(Cn2nc(-c3nc(-c4ccccc4)n[nH]3)c3ccccc32)cc1 — IC50 (48 h): 97.4 µM
Cc1ccc(NNc2nc3ccc(Br)cc3c(=O)n2-c2ccccc2)cc1 — IC50 (MTT; 48 h): > 200 µM
Cc1ccc(CN2C(=O)C(=Nc3c(C(C)C)cccc3C(C)C)c3ccccc32)cc1 — IC50 (MTT; 48 h): 53.1 µM
